Data published in ChEMBL document CHEMBL1949625, “Hydroxyl may not be indispensable for raltegravir: Design, synthesis and SAR Studies of raltegravir derivatives as HIV-1 inhibitors” (Eur J Med Chem, 2012).

Assays:
[1] = system: Human immunodeficiency virus 1; test: Antiviral activity against HIV1 harboring VSV glycoprotein-G co-transfected with luciferase gene infected in human TZM-bl cells assessed as inhibition of viral replication at 10 uM after 48 hrs by microplate luminometer based luciferase assay; assay type: functional; conditions: for inhibition at 10 µM: Human immunodeficiency virus 1, TZM-bl, 48 h
Summary of the method: (§1)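 TZM-bl cells seeded at 10^4 cells/well; next day compounds (from DMSO stocks) added, then pseudotyped virus; final DMSO 2% in all wells. Incubated 48 h at 37 °C, humidified CO2. Steady-glow substrate added directly, lysis 20 min in dark, luciferase luminescence read. AZT and MK-0518 as assay controls. Primary screen run at 10 μM.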

[2] = Cytotoxicity against human TZM-bl cells after 48 hrs by MTT assay; assay type: cell-based
Summary of the method: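 TZM-bl cells plated and incubated 18 h at 37 °C, then exposed to compounds for 48 h. MTT (5 mg/mL, 20 uL) added for 3 h at 37 °C; plates shaken 10 min at room temperature. OD550 read with 690 nm reference.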

[3] = system: Human immunodeficiency virus 1; test: Antiviral activity against HIV1 harboring VSV glycoprotein-G co-transfected with luciferase gene infected in human TZM-bl cells assessed as inhibition of viral replication after 48 hrs by microplate luminometer based luciferase assay; assay type: functional, organism-based; conditions: Human immunodeficiency virus 1, TZM-bl; summary of the method: as §1

| SMILES | inhibition at 10 µM [1] [%] | Activity [2] | IC50 [3] [nM] | inhibition (INH) [1] [%] |
| --- | --- | --- | --- | --- |
| COc1nc(C(C)(C)NC(=O)c2nnc(C)o2)nc(C(=O)NCc2ccc(F)cc2)c1[O-].[K+] | 92.9 | Non-toxic | 200 |  |
| Cc1cn([C@H]2C[C@H](N=[N+]=[N-])[C@@H](CO)O2)c(=O)[nH]c1=O [ZIDOVUDINE] | 100 |  |  |  |
| CCN(CC)C(=O)C(=O)NC(C)(C)c1nc(OC)c(OS(C)(=O)=O)c(C(=O)NCc2ccc(F)cc2)n1 | 28.6 | Non-toxic |  |  |
| Cc1nnc(C(=O)NC(C)(C)c2nc(C(=O)NCc3ccc(F)cc3)c(OC(=O)c3ccccc3)c(=O)n2C)o1 | 100 | Non-toxic | 4e-05 |  |
| COc1nc(C(C)(C)NC(=O)c2nnc(C)o2)nc(C(=O)NCc2ccc(F)cc2)c1OC(=O)c1ccccc1 | 93.4 | Non-toxic | 14.7 |  |
| CCN(CC)C(=O)C(=O)NC(C)(C)c1nc(C(=O)OC)c(OC(=O)c2ccccc2)c(=O)n1C | -2.7 | Non-toxic |  |  |
| COc1nc(C(C)(C)NC(=O)c2nnc(C)o2)nc(C(=O)NCc2ccc(F)cc2)c1OS(=O)(=O)c1c(C)cc(C)cc1C | 79.7 | Non-toxic | 1200 |  |
| Cc1cc(C)c(S(=O)(=O)Oc2c(C(=O)NCc3ccc(F)cc3)nc(C(C)(C)NC(=O)c3nnc(C)o3)n(C)c2=O)c(C)c1 | 94.9 | Non-toxic | 0.04 |  |
| CCN(CC)C(=O)C(=O)NC(C)(C)c1nc(C(=O)NCc2ccc(F)cc2)c(O)c(=O)n1C | 95.5 | Non-toxic | 0.5 |  |
| COc1nc(C(C)(C)NC(=O)c2nnc(C)o2)nc(C(=O)NCc2ccc(F)cc2)c1OC(C)=O | 94.2 | Non-toxic | 7.3 |  |
| COc1nc(C(C)(C)NC(=O)c2nnc(C)o2)nc(C(=O)NCc2ccc(F)cc2)c1O |  | Non-toxic |  | 94.1 |
| CCN(CC)C(=O)C(=O)NC(C)(C)c1nc(C(=O)NCc2ccc(F)cc2)c(OS(C)(=O)=O)c(=O)n1C | 93.7 | Non-toxic | 0.64 |  |
| CCN(CC)C(=O)C(=O)NC(C)(C)c1nc(C(=O)NCc2ccc(F)cc2)c(OS(=O)(=O)c2c(C)cc(C)cc2C)c(=O)n1C | 77.7 | Non-toxic | 0.3 |  |
| COc1nc(C(C)(C)NC(=O)c2nnc(C)o2)nc(C(=O)NCc2ccc(F)cc2)c1OS(C)(=O)=O | 88.3 | Non-toxic | 32.8 |  |
| Cc1nnc(C(=O)NC(C)(C)c2nc(NCc3ccc(F)cc3)c(O)c(C(=O)NCc3ccc(F)cc3)n2)o1 | 47.5 | Non-toxic |  |  |
| CCN(CC)C(=O)C(=O)NC(C)(C)c1nc(OC)c(OC(C)=O)c(C(=O)NCc2ccc(F)cc2)n1 | 59.3 | Non-toxic |  |  |
| CCN(CC)C(=O)C(=O)NC(C)(C)c1nc(OC)c(O)c(C(=O)NCc2ccc(F)cc2)n1 | 44.9 | Non-toxic |  |  |
| CCN(CC)C(=O)C(=O)NC(C)(C)c1nc(OC)c(OC(=O)c2ccccc2)c(C(=O)NCc2ccc(F)cc2)n1 | 52.1 | Non-toxic |  |  |
| CCN(CC)C(=O)C(=O)NC(C)(C)c1nc(OC)c(OS(=O)(=O)c2c(C)cc(C)cc2C)c(C(=O)NCc2ccc(F)cc2)n1 | 6 | Non-toxic |  |  |
| CCN(CC)C(=O)C(=O)NC(C)(C)c1nc(C(=O)NCc2ccc(F)cc2)c(OC(C)=O)c(=O)n1C | 94.2 | Non-toxic | 0.062 |  |
| CCN(CC)C(=O)C(=O)NC(C)(C)c1nc(OC)c(OC(=O)c2ccccc2)c(C(=O)OC)n1 | 19.8 | Non-toxic |  |  |
| Cc1nnc(C(=O)NC(C)(C)c2nc(C(=O)NCc3ccc(F)cc3)c(OS(C)(=O)=O)c(=O)n2C)o1 | 92.7 | Non-toxic | 2.4 |  |
| Cc1nnc(C(=O)NC(C)(C)c2nc(C(=O)NCc3ccc(F)cc3)c(O)c(=O)n2C)o1 [RALTEGRAVIR POTASSIUM] | 95.1 |  | 8 |  |
| CCN(CC)C(=O)C(=O)NC(C)(C)c1nc(C(=O)NCc2ccc(F)cc2)c(OC(=O)c2ccccc2)c(=O)n1C | 92.8 | Non-toxic | 8e-05 |  |
| CC(=O)Oc1c(C(=O)NCc2ccc(F)cc2)nc(C(C)(C)NC(=O)c2nnc(C)o2)n(C)c1=O | 95.1 | Non-toxic | 1 |  |
